What all share (type): ADME, organism-based
A short description of data set [1]: Oral bioavailability in rat at 10 mg/kg administered as single dose. Particulars: in vivo.
Data set [2] is described as follows: Volume of distribution in rat. Particulars: in vivo.
Data set [3] is described as follows: Drug level in rat brain at 10 mg/kg, sc after 1 hr. Particulars: read-out: Drug uptake. The arrangement: dose 10 mg/kg, route subcutaneous. In outline: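 Rats dosed 10 mg/kg sc; total brain level measured 1 h after dosing.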

A word on the bioavailability: it is the share of a dose that reaches the circulation, judged against a reference dose that is usually intravenous. One may read the Vd as the apparent volume that relates the amount in the body to the concentration in plasma or blood. Read a low Vd as confinement near the circulation.

In turn, `COCCc1ccc(-c2c(C)nc3c(N4CCOCC4)nccn23)cn1` came in with a bioavailability in data set [1] of 45%. Moreover, the Vd in data set [2] was determined as 1.9 L/kg. Moreover, the concentration at 1 h in data set [3] stood at 1210 ng/g.

The values are drawn from ChEMBL document CHEMBL3393008, “Identification of a novel orally bioavailable phosphodiesterase 10A (PDE10A) inhibitor with efficacy in animal models of schizophrenia” (J Med Chem, 2015).
